From ChEMBL document CHEMBL2311328, “Molecular docking and synthesis of novel quinazoline analogues as inhibitors of transcription factors NF-κB activation and their anti-cancer activities” (2013)
Calls of active or inactive are those of the source. No cut-off for these calls is given here.

Legend:
HepG2 [1] = assay: Inhibition of TNFalpha-induced NFkappaB (unknown origin)-dependent transcriptional activity expressed in human HepG2 cells at 1 uM incubated for 1 hr prior to TNFalpha induction measured after 6 hrs by dual-luciferase reporter gene assay; assay type: cell-based
How it was run: (§1)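 HepG2 cells in DMEM with 10% FBS were lipofectamine-transfected with 10 ng/well pGL4.32 NF-κB-Luc plus Renilla control. Compound in DMSO was given in fresh medium for 1 h at 37 °C, then TNFα (final 20 ng/ml) for 6 h. Cells were lysed in passive lysis buffer. Firefly light units were normalized to Renilla; one-way ANOVA.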

HepG2 [2] = assay: Cytotoxicity against human HepG2 cells assessed as cellular growth at 50 uM incubated for 1 hr prior to TNF alpha stimulation measured after 48 hrs by SRB assay; assay type: functional
How it was run: (§2)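 HepG2 cells in DMEM with 10% FBS and penicillin/streptomycin were allowed to adhere 24 h, and a T0 plate was fixed. Compound was given for 1 h at 37 °C, with or without 20 ng/ml TNFα, then 48 h more. Cells were stained with 0.4% SRB for 30 min at RT, washed in 1% acetic acid, and solubilized in 10 mM Tris. OD read at 515 nm; one-way ANOVA.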

HepG2 [3] = assay: Cytotoxicity against human HepG2 cells assessed as cellular growth at 50 uM after 48 hrs by SRB assay in absence of TNFalpha; assay type: functional; how it was run: as §2
BT-549 = assay: Cytotoxicity against human BT549 cells after 48 hrs by SRB assay; assay type: functional; settings: BT-549, 48 h
How it was run: (§3)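 Screened by the NCI Developmental Therapeutics Program in dose-response format. GI50 was determined by the sulforhodamine B protocol.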

T47D = assay: Cytotoxicity against human T47D cells after 48 hrs by SRB assay; assay type: functional; how it was run: as §3
MDA-MB-231 = assay: Cytotoxicity against human MDA-MB-231 cells after 48 hrs by SRB assay; assay type: functional; settings: MDA-MB-231, 48 h; how it was run: as §3
Hs-578T = assay: Cytotoxicity against human Hs578T cells after 48 hrs by SRB assay; assay type: functional; how it was run: as §3
DU-145 = assay: Cytotoxicity against human DU145 cells after 48 hrs by SRB assay; assay type: functional; settings: DU-145, 48 h; how it was run: as §3
MCF7 = assay: Cytotoxicity against human MCF7 cells after 48 hrs by SRB assay; assay type: functional; settings: MCF7, 48 h; how it was run: as §3
UO-31 = assay: Cytotoxicity against human UO31 cells after 48 hrs by SRB assay; assay type: functional; settings: UO-31, 48 h; how it was run: as §3
PC-3 = assay: Cytotoxicity against human PC3 cells after 48 hrs by SRB assay; assay type: functional; settings: PC-3, 48 h; how it was run: as §3
SN12C = assay: Cytotoxicity against human SN12C cells after 48 hrs by SRB assay; assay type: functional; how it was run: as §3
TK-10 = assay: Cytotoxicity against human TK10 cells after 48 hrs by SRB assay; assay type: functional; settings: TK-10, 48 h; how it was run: as §3
CAKI-1 = assay: Cytotoxicity against human Caki1 cells after 48 hrs by SRB assay; assay type: functional; settings: CAKI-1, 48 h; how it was run: as §3
RXF 393 = assay: Cytotoxicity against human RXF393 cells after 48 hrs by SRB assay; assay type: functional; settings: RXF 393, 48 h; how it was run: as §3
786-0 = assay: Cytotoxicity against human 786-0 cells after 48 hrs by SRB assay; assay type: functional; settings: 786-0, 48 h; how it was run: as §3
A498 = assay: Cytotoxicity against human A498 cells after 48 hrs by SRB assay; assay type: functional; settings: A498, 48 h; how it was run: as §3
[4] = Cytotoxicity against human NCI-ADR-RES cells after 48 hrs by SRB assay; assay type: functional; how it was run: as §3
[5] = Cytotoxicity against human SKOC3 cells after 48 hrs by SRB assay; assay type: functional; settings: SKOC3, 48 h; how it was run: as §3
OVCAR-8 = assay: Cytotoxicity against human OVCAR8 cells after 48 hrs by SRB assay; assay type: functional; settings: OVCAR-8, 48 h; how it was run: as §3
OVCAR-4 = assay: Cytotoxicity against human OVCAR4 cells after 48 hrs by SRB assay; assay type: functional; settings: OVCAR-4, 48 h; how it was run: as §3
IGROV-1 = assay: Cytotoxicity against human IGROV1 cells after 48 hrs by SRB assay; assay type: functional; settings: IGROV-1, 48 h; how it was run: as §3
OVCAR-3 = assay: Cytotoxicity against human OVCAR3 cells after 48 hrs by SRB assay; assay type: functional; settings: OVCAR-3, 48 h; how it was run: as §3
UACC-257 = assay: Cytotoxicity against human UACC257 cells after 48 hrs by SRB assay; assay type: functional; settings: UACC-257, 48 h; how it was run: as §3
UACC-62 = assay: Cytotoxicity against human UACC62 cells after 48 hrs by SRB assay; assay type: functional; settings: UACC-62, 48 h; how it was run: as §3
SK-MEL-2 = assay: Cytotoxicity against human SK-MEL-2 cells after 48 hrs by SRB assay; assay type: functional; settings: SK-MEL-2, 48 h; how it was run: as §3
SK-MEL-28 = assay: Cytotoxicity against human SK-MEL-28 cells after 48 hrs by SRB assay; assay type: functional; settings: SK-MEL-28, 48 h; how it was run: as §3
MDA-MB-435 = assay: Cytotoxicity against human MDA-MB-435 cells after 48 hrs by SRB assay; assay type: functional; settings: MDA-MB-435, 48 h; how it was run: as §3
M14 = assay: Cytotoxicity against human M14 cells after 48 hrs by SRB assay; assay type: functional; settings: M14, 48 h; how it was run: as §3
LOX IMVI = assay: Cytotoxicity against human LOXIMVI cells after 48 hrs by SRB assay; assay type: functional; how it was run: as §3
Malme-3M = assay: Cytotoxicity against human MALME-3M cells after 48 hrs by SRB assay; assay type: functional; how it was run: as §3
U-251 = assay: Cytotoxicity against human U251 cells after 48 hrs by SRB assay; assay type: functional; settings: U-251, 48 h; how it was run: as §3
SNB-19 = assay: Cytotoxicity against human SNB19 cells after 48 hrs by SRB assay; assay type: functional; settings: SNB-19, 48 h; how it was run: as §3
SNB-75 = assay: Cytotoxicity against human SNB75 cells after 48 hrs by SRB assay; assay type: functional; settings: SNB-75, 48 h; how it was run: as §3
SF-295 = assay: Cytotoxicity against human SF295 cells after 48 hrs by SRB assay; assay type: functional; settings: SF-295, 48 h; how it was run: as §3
SF-539 = assay: Cytotoxicity against human SF539 cells after 48 hrs by SRB assay; assay type: functional; settings: SF-539, 48 h; how it was run: as §3
SF-268 = assay: Cytotoxicity against human SF268 cells after 48 hrs by SRB assay; assay type: functional; settings: SF-268, 48 h; how it was run: as §3
SW-620 = assay: Cytotoxicity against human SW620 cells after 48 hrs by SRB assay; assay type: functional; settings: SW-620, 48 h; how it was run: as §3
KM12 = assay: Cytotoxicity against human KM12 cells after 48 hrs by SRB assay; assay type: functional; settings: KM12, 48 h; how it was run: as §3
HCT-15 = assay: Cytotoxicity against human HCT15 cells after 48 hrs by SRB assay; assay type: functional; settings: HCT-15, 48 h; how it was run: as §3
HCT-116 = assay: Cytotoxicity against human HCT116 cells after 48 hrs by SRB assay; assay type: functional; settings: HCT-116, 48 h; how it was run: as §3
HCC 2998 = assay: Cytotoxicity against human HCC2998 cells after 48 hrs by SRB assay; assay type: functional; settings: HCC 2998, 48 h; how it was run: as §3
COLO 205 = assay: Cytotoxicity against human COLO205 cells after 48 hrs by SRB assay; assay type: functional; settings: COLO 205, 48 h; how it was run: as §3
EKVX = assay: Induction of apoptosis in TNFalpha-stimulated human EKVX cells at 1 uM incubated for 1 hr prior to TNFalpha stimulation measured after 18 hrs by TUNEL assay; assay type: functional, cell-based
How it was run: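 EKVX cells in RPMI 1640 with 10% FBS were grown on glass coverslips. Compound was given for 1 h at 37 °C, then 20 ng/ml TNFα for 18 h. Cells were fixed in 3.7% paraformaldehyde, treated with proteinase K for 30 min, then TUNEL-labelled with streptavidin-fluorescein plus DAPI. Scored by fluorescence microscopy.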

HepG2 [6] = assay: Inhibition of TNFalpha-induced NFkappaB (unknown origin)-dependent transcriptional activity expressed in human HepG2 cells at 0.1 to 10 uM incubated for 1 hr prior to TNFalpha induction measured after 6 hrs by dual-luciferase reporter gene assay; assay type: cell-based; how it was run: as §1

## c1ccc2c(NCCc3ccc4c(c3)OCO4)ncnc2c1
HepG2 [1]
  inhibition: Active
HepG2 [2]
  Activity: -28.1%
HepG2 [3]
  Activity: -20.1%

## Oc1ccccc1CN1CCN(c2nc(-c3ccccc3)nc3ccccc23)CC1
HepG2 [1]
  inhibition: Active
HepG2 [2]
  Activity: 13%
HepG2 [3]
  Activity: 14.6%

## c1ccc(CN2CCN(c3nc(-c4ccccc4)nc4ccccc34)CC2)cc1
HepG2 [1]
  inhibition: Active
HepG2 [2]
  Activity: 13.7%
HepG2 [3]
  Activity: 30.7%

## c1ccc(-c2nc(NCCc3c[nH]c4ccccc34)c3ccccc3n2)cc1
BT-549
  GI50: 4.4 µM
T47D
  GI50: 2.4 µM
MDA-MB-231
  GI50: 3.1 µM
Hs-578T
  GI50: 3.4 µM
DU-145
  GI50: 4.7 µM
MCF7
  GI50: 4.2 µM
UO-31
  GI50: 3 µM
PC-3
  GI50: 2.4 µM
SN12C
  GI50: 3.9 µM
TK-10
  GI50: 2.8 µM
CAKI-1
  GI50: 3.1 µM
RXF 393
  GI50: 1.9 µM
786-0
  GI50: 2.5 µM
A498
  GI50: 2 µM
[4]
  GI50: 2.6 µM
[5]
  GI50: 3.7 µM
OVCAR-8
  GI50: 2.2 µM
OVCAR-4
  GI50: 3.6 µM
IGROV-1
  GI50: 3.2 µM
OVCAR-3
  GI50: 2.9 µM
UACC-257
  GI50: 3.2 µM
UACC-62
  GI50: 2 µM
SK-MEL-2
  GI50: 3 µM
SK-MEL-28
  GI50: 6.2 µM
MDA-MB-435
  GI50: 2.3 µM
M14
  GI50: 2.6 µM
LOX IMVI
  GI50: 2.2 µM
Malme-3M
  GI50: 2.8 µM
U-251
  GI50: 3.2 µM
SNB-19
  GI50: 5.1 µM
SNB-75
  GI50: 5.9 µM
SF-295
  GI50: 2 µM
SF-539
  GI50: 2 µM
SF-268
  GI50: 4.6 µM
SW-620
  GI50: 3 µM
KM12
  GI50: 2.8 µM
HCT-15
  GI50: 2.5 µM
HCT-116
  GI50: 2.8 µM
HCC 2998
  GI50: 2.1 µM
COLO 205
  GI50: 2.2 µM
EKVX
  Activity: Active
HepG2 [6]
  inhibition: Active
HepG2 [1]
  inhibition: Active
HepG2 [2]
  Activity: -46.7%
HepG2 [3]
  Activity: -35.3%

## c1ccc2c(NCCc3c[nH]c4ccccc34)ncnc2c1
BT-549
  GI50: 12.3 µM
T47D
  GI50: 12 µM
MDA-MB-231
  GI50: 21.9 µM
Hs-578T
  GI50: 60.3 µM
DU-145
  GI50: 27.5 µM
MCF7
  GI50: 11.2 µM
UO-31
  GI50: 14.5 µM
PC-3
  GI50: 19.5 µM
SN12C
  GI50: 30.2 µM
TK-10
  GI50: 20.4 µM
CAKI-1
  GI50: 2.2 µM
RXF 393
  GI50: 30.9 µM
786-0
  GI50: 33.9 µM
A498
  GI50: 2.8 µM
[4]
  GI50: 5.6 µM
[5]
  GI50: 58.9 µM
OVCAR-8
  GI50: 5.5 µM
OVCAR-4
  GI50: 1.5 µM
IGROV-1
  GI50: 14.1 µM
OVCAR-3
  GI50: 19.1 µM
UACC-257
  GI50: 9.8 µM
UACC-62
  GI50: 14.1 µM
SK-MEL-2
  GI50: 30.9 µM
SK-MEL-28
  GI50: 25.1 µM
MDA-MB-435
  GI50: 10.2 µM
M14
  GI50: 24.6 µM
LOX IMVI
  GI50: 15.5 µM
Malme-3M
  GI50: 29.5 µM
U-251
  GI50: 30.9 µM
SNB-19
  GI50: 50.1 µM
SNB-75
  GI50: 22.9 µM
SF-295
  GI50: 3.5 µM
SF-539
  GI50: 39.8 µM
SF-268
  GI50: 34.7 µM
SW-620
  GI50: 41.7 µM
KM12
  GI50: 19.1 µM
HCT-15
  GI50: 24 µM
HCT-116
  GI50: 6.3 µM
HCC 2998
  GI50: 26.3 µM
COLO 205
  GI50: 28.2 µM
HepG2 [1]
  inhibition: Active
HepG2 [2]
  Activity: -30%
HepG2 [3]
  Activity: -22.3%

## c1ccc(-c2nc(NCCc3ccc4c(c3)OCO4)c3ccccc3n2)cc1
HepG2 [1]
  inhibition: Active
HepG2 [2]
  Activity: -46.8%
HepG2 [3]
  Activity: -30.7%

## c1ccc(CN2CCN(c3ncnc4ccccc34)CC2)cc1
HepG2 [1]
  inhibition: Active
HepG2 [2]
  Activity: -17.6%
HepG2 [3]
  Activity: -16.7%
